Columns and labels:
[1] = molecular target: Histone deacetylase; assay: Inhibition of HDAC in human HeLa nuclear extract using Boc-Lys-(Ac)-AMC as substrate preincubated for 15 mins followed by substrate addition measured after 60 mins by fluorescence assay; type: protein assay
[2] = molecular target: Histone deacetylase 1 (Homo sapiens, UniProt Q13547); assay: Inhibition of full length recombinant human C-terminal FLAG/His-tagged HDAC1 expressed in baculovirus infected sf9 cells using Boc-Lys-(Ac)-AMC as substrate preincubated for 15 mins followed by substrate addition measured after 60 mins by fluorescence assay
[3] = molecular target: Histone deacetylase 2 (Homo sapiens, UniProt Q92769); assay: (§1) Inhibition of full length recombinant human C-terminal His-tagged HDAC2 expressed in baculovirus infected sf9 cells using Boc-Lys-(Ac)-AMC as substrate preincubated for 15 mins followed by substrate addition measured after 60 mins by fluorescence assay
[4] = molecular target: Histone deacetylase 3/Nuclear receptor corepressor 2 (HDAC3/NCoR2) (Homo sapiens, UniProt O15379); assay: as §1, with “HDAC3/N-terminal GST-tagged NCOR2 (395 to 489 residues)” for “HDAC2”
[5] = molecular target: T1, Protein deacetylase HDAC6 (Homo sapiens, UniProt Q9UBN7); assay: Inhibition of full length recombinant human N-terminal GST-tagged HDAC6 expressed in baculovirus infected sf9 cells using Boc-Lys-(Ac)-AMC as substrate preincubated for 15 mins followed by substrate addition measured after 60 mins by fluorescence assay
T1 sequence (Q9UBN7 whole entry): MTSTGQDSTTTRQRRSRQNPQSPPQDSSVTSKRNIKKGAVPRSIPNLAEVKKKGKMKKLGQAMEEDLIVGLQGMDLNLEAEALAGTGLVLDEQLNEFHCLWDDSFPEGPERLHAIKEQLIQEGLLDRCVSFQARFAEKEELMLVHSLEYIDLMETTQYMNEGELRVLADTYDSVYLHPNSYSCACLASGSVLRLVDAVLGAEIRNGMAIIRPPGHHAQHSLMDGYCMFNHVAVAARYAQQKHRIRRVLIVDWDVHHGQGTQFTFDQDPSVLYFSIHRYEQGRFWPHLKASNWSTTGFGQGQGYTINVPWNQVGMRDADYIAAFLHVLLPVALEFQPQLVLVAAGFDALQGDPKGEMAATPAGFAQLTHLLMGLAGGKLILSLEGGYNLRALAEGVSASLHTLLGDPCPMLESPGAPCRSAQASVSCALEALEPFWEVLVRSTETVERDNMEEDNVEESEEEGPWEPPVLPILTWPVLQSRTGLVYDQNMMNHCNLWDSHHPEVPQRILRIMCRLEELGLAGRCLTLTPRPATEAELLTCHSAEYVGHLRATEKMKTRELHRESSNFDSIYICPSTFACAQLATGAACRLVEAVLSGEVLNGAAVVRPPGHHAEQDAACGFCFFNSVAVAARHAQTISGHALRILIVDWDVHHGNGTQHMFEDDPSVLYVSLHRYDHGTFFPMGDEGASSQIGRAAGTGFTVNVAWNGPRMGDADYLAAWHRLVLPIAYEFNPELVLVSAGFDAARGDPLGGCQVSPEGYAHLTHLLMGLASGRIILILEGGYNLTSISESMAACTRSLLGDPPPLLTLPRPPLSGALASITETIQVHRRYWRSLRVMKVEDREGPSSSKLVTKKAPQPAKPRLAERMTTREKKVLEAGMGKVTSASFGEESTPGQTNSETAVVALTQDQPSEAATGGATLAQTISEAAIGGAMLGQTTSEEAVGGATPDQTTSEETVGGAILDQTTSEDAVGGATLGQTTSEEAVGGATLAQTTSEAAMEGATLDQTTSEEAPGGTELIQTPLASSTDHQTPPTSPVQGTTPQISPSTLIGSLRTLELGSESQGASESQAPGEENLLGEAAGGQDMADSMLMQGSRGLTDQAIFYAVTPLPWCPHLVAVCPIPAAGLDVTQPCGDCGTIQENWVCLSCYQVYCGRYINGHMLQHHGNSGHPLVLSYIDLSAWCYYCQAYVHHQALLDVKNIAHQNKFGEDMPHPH

[6] = molecular target: T2, Histone deacetylase 8 (Homo sapiens, UniProt Q9BY41); assay: Inhibition of full length recombinant human C-terminal His-tagged HDAC8 expressed in baculovirus infected sf9 cells using Boc-Lys-(TFA)-AMC as substrate preincubated for 15 mins followed by substrate addition measured after 60 mins by fluorescence assay
T2 sequence (Q9BY41 whole entry): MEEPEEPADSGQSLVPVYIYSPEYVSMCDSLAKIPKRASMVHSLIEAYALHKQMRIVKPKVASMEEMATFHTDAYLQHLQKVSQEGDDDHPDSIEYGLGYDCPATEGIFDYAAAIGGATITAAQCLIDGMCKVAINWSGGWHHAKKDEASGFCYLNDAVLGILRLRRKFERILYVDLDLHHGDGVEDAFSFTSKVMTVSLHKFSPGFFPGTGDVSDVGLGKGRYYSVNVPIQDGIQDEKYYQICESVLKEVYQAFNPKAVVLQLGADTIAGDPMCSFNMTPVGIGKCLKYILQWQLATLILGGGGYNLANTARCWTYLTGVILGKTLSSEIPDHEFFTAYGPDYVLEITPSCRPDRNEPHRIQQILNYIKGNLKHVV

[7] = tested on: A549; assay: Antiproliferative activity against human A549 cells after 96 hrs by MTT assay; type: functional
Method in brief: (§2)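 Cells from Shanghai Cell Bank; A549 grown in high-glucose DMEM and HepG2 in MEM, both with 10% FBS plus penicillin/streptomycin, at 37°C in 5% CO₂. Seeded at 1.5-3.5×10⁴ cells/well for 24 h, then given graded compound concentrations for 96 h. MTT solution (2 mg/mL) added for 4 h, formazan dissolved in DMSO, A570 read. Growth expressed as treated/untreated cell number ratio.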

[8] = tested on: HepG2; assay: Antiproliferative activity against human HepG2 cells after 96 hrs by MTT assay; type: functional; method in brief: as §2

Sequence of Histone deacetylase 3/Nuclear receptor corepressor 2 (HDAC3/NCoR2) (O15379 whole entry, the tested form may be a part): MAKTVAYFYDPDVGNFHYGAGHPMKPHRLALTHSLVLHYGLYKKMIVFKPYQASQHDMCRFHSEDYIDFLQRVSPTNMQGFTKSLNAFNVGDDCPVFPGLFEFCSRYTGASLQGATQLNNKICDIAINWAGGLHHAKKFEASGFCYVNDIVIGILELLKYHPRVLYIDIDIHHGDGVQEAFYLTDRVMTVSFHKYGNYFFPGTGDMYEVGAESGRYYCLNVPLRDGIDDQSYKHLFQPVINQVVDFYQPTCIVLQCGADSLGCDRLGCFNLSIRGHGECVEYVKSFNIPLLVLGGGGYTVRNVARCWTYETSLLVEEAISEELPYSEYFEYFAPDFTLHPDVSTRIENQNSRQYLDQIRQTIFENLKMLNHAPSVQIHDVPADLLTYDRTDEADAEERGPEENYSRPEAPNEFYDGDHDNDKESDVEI
Sequence of Histone deacetylase 3/Nuclear receptor corepressor 2 (HDAC3/NCoR2) (Q9Y618 whole entry, further chain, the tested form may be a part): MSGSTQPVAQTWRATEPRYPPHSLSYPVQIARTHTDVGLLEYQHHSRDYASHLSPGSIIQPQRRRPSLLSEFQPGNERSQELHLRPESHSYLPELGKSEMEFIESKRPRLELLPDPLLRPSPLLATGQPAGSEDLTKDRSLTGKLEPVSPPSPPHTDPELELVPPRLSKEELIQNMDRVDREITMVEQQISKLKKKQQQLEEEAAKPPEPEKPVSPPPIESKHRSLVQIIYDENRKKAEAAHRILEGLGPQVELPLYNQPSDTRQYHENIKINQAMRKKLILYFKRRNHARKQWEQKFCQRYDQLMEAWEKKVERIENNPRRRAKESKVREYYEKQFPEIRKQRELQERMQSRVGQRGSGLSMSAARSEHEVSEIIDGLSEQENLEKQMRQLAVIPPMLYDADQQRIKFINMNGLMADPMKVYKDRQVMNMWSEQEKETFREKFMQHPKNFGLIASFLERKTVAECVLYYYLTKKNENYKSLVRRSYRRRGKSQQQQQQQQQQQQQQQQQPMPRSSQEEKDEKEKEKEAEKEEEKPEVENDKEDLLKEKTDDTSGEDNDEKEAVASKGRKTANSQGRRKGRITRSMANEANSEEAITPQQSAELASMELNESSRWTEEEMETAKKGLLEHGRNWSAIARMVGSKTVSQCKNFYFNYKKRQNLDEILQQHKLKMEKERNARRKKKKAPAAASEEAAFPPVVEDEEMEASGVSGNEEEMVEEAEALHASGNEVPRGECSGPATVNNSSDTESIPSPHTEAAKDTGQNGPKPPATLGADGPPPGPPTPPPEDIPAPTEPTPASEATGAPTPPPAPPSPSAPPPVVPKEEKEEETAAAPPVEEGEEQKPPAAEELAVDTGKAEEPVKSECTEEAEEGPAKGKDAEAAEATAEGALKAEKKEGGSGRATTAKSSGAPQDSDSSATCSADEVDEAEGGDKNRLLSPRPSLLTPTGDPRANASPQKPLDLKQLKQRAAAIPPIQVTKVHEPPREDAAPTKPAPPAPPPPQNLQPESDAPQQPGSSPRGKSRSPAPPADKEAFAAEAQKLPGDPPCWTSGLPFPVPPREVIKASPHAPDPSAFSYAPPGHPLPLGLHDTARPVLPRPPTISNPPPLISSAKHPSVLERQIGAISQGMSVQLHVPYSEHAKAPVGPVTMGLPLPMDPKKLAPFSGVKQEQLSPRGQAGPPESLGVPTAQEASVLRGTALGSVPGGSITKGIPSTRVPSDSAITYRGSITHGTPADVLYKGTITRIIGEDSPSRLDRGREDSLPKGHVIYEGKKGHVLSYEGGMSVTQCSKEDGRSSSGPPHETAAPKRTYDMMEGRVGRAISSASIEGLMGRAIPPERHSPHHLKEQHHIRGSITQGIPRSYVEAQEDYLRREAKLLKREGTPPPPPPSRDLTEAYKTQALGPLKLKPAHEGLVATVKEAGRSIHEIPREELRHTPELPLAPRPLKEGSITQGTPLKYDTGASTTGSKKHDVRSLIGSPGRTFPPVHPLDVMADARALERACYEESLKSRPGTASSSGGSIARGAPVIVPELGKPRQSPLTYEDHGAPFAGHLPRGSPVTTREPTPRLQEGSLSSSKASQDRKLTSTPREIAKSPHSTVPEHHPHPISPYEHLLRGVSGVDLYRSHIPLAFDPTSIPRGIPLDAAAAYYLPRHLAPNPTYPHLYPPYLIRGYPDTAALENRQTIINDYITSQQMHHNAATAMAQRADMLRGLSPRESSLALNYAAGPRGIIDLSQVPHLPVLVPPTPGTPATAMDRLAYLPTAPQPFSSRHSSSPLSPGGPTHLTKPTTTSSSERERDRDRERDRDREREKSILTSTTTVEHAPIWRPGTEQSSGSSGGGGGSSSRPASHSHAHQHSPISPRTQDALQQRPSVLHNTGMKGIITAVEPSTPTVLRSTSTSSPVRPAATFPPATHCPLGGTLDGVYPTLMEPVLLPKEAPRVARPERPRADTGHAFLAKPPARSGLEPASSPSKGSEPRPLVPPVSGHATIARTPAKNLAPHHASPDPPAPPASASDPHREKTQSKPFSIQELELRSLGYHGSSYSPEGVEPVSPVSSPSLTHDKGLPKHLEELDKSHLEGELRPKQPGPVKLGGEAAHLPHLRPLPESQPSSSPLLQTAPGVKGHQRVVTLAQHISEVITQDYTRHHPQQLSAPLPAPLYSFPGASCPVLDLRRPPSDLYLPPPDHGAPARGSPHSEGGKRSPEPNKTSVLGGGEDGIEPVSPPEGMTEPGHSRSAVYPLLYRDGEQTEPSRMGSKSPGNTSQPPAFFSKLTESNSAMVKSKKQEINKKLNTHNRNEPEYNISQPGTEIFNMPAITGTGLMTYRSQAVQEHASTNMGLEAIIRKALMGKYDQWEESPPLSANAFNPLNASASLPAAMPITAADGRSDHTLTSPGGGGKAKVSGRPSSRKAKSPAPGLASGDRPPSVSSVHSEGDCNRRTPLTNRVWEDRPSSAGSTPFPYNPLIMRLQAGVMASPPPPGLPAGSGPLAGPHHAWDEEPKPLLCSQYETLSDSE
Sequence of Histone deacetylase 2 (Q92769 whole entry, the tested form may be a part): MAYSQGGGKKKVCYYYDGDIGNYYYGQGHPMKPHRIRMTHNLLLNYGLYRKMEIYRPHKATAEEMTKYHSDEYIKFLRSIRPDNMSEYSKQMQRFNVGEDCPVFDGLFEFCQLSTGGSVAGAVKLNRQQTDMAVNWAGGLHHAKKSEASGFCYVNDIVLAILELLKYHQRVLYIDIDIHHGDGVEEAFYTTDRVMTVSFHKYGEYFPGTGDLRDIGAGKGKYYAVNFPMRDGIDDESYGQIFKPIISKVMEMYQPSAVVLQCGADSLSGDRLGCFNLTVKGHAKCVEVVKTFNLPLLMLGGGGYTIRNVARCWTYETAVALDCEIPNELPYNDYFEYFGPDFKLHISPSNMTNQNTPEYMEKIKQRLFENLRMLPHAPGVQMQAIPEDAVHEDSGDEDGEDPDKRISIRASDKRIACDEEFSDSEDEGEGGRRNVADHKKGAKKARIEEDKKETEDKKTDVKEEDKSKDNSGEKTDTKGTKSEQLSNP
Sequence of Histone deacetylase 1 (Q13547 whole entry): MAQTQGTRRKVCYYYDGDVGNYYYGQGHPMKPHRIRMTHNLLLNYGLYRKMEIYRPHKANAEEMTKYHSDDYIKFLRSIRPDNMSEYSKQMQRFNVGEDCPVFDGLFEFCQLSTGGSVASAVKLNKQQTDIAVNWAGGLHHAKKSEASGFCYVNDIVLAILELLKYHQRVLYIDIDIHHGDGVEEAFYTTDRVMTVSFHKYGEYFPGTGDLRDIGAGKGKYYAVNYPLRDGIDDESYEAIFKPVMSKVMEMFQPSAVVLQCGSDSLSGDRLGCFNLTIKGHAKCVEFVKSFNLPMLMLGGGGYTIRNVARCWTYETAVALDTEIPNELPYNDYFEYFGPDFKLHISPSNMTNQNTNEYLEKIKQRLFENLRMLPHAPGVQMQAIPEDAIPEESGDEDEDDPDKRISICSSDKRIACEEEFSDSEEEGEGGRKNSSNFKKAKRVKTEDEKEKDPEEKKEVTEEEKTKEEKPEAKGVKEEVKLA

Compound	IC50 [1] [nM]	IC50 [2] [nM]	IC50 [3] [nM]	IC50 [4] [nM]	IC50 [5] [nM]	IC50 [6] [nM]	GI50 ([7]; Homo sapiens, A549, 96 h) [nM]	GI50 ([8]; Homo sapiens, HepG2, 96 h) [nM]	GI50 [7] [nM]	GI50 [8] [nM]
CCc1cc(-c2ccc(F)cc2)nn1Cc1ccc(C(=O)NO)cc1	165	487	391	228	35	> 5000	19200	16700	–	–
Cc1cc(-c2ccc(F)cc2)nn1Cc1ccc(C(=O)NO)cc1	40	480	114	69	8	> 5000	11400	30000	–	–
Cc1ccc(-c2cc(C(F)(F)F)n(Cc3ccc(C(=O)NO)cc3)n2)cc1	33	110	47	21	16	> 5000	15500	8580	–	–
O=C(CCCCCCNC(=O)c1cc(-c2ccc(F)cc2)[nH]n1)NO	43	79	40	35	22	2950	1980	23200	–	–
Cc1cc(-c2ccc3c(c2)OCO3)n(Cc2ccc(C(=O)NO)cc2)n1	16	430	135	92	36	> 5000	23200	16500	–	–
CCCc1cc(-c2ccc(F)cc2)n(Cc2ccc(C(=O)NO)cc2)n1	3827	> 5000	2880	1940	167	> 5000	16000	6660	–	–
O=C(NO)c1ccc(CNC(=O)c2cc(-c3ccc(F)cc3)[nH]n2)cc1	22	38	17	9	1	> 5000	20200	38100	–	–
CCc1cc(-c2ccc(F)cc2)n(Cc2ccc(C(=O)NO)cc2)n1	1792	3610	1500	1840	69	> 5000	16700	7760	–	–
O=C(CCCNC(=O)c1cc(-c2ccc(F)cc2)[nH]n1)NO	2603	3740	1830	1430	1060	> 5000	> 100000	88000	–	–
O=C(CCCCCNC(=O)c1cc(-c2ccc(F)cc2)[nH]n1)NO	58	66	42	36	29	3710	7090	47600	–	–
O=C(NO)c1ccc(Cn2nc(-c3ccc(F)cc3)cc2Cc2ccccc2)cc1	1028	1880	763	619	326	> 5000	–	–	–	–
O=C(CCNC(=O)c1cc(-c2ccc(F)cc2)[nH]n1)NO	> 5000	> 5000	> 5000	> 5000	> 5000	> 5000	46900	76000	–	–
O=C(CCCCNC(=O)c1cc(-c2ccc(F)cc2)[nH]n1)NO	644	1040	883	671	275	> 5000	> 100000	> 100000	–	–
Cc1ccc(-c2cc(C(F)(F)F)nn2CCc2ccc(C(=O)NO)cc2)cc1	1460	1070	635	816	540	> 5000	29300	24000	–	–
Cc1ccc(-c2cc(C(F)(F)F)nn2Cc2ccc(C(=O)NO)cc2)cc1	231	925	1220	128	27	> 5000	10600	7500	–	–
CCCc1cc(-c2ccc(F)cc2)nn1Cc1ccc(C(=O)NO)cc1	476	541	362	290	107	> 5000	15200	16800	–	–
Cc1ccc(-c2cc(C)nn2Cc2ccc(C(=O)NO)cc2)cc1	22	694	76	53	29	> 5000	12400	13300	–	–
Cc1ccc(-c2cc(C(F)(F)F)nn2-c2ccc(C(=O)NO)cc2)cc1	1139	836	919	736	359	> 5000	> 100000	> 100000	–	–
Cc1cc(-c2ccc3c(c2)OCO3)nn1Cc1ccc(C(=O)NO)cc1	8	24	40	36	5	> 5000	28100	20800	–	–
O=C(NO)c1ccc(Cn2nc(Cc3ccccc3)cc2-c2ccc(F)cc2)cc1	> 5000	> 5000	> 5000	> 5000	420	> 5000	–	–	–	–
Cc1ccc(-c2cc(C(F)(F)F)n(CCc3ccc(C(=O)NO)cc3)n2)cc1	121	352	549	80	78	> 5000	> 100000	27600	–	–
Cc1ccc(-c2cc(C)n(Cc3ccc(C(=O)NO)cc3)n2)cc1	13	133	41	26	7	> 5000	11200	21200	–	–
Cc1ccc(-c2cc(C(F)(F)F)nn2-c2ccc(S(N)(=O)=O)cc2)cc1 [CELECOXIB]	1637	1190	–	–	643	–	–	–	–	–
O=C(CCCCCCC(=O)Nc1ccccc1)NO [VORINOSTAT]	–	–	–	–	–	–	–	–	5020	22000

Source: ChEMBL document CHEMBL4219109, “Design, synthesis and biological evaluation of novel hydroxamic acid based histone deacetylase 6 selective inhibitors bearing phenylpyrazol scaffold as surface recognition motif” (Bioorg Med Chem, 2018)
